The values below come from ChEMBL document CHEMBL3102794, “Discovery of 2-pyridineformamide thiosemicarbazones as potent antiausterity agents” (2014).

Activity calls are given as the source filed them. The calls are words filed in the database; no cut-off is given here.

Experiment [1] can be described thus: Cytotoxicity against human PANC1 cells in nutrient-deprived medium after 24 hrs by WST-8 assay. It is filed as functional, PANC-1. The method in brief: (§1)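 PANC-1 cells were seeded at 1.5 × 10^4/well and grown 24 h in DMEM at 37 °C, 5% CO2. They were washed with D-PBS, then exposed to serial dilutions in DMEM or NDM for 24 h, with control and blank wells. Viability was read by WST-8 (10% in DMEM, 3 h, A450), averaged over three wells: (test−blank)/(control−blank)×100.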
On the technique in general: Formazan colour is commonly taken as a measure of viable cells.

The subject of experiment [2] is PANC-1. Briefly: Ratio of arctigenin PC50 to compound PC50 for human PANC1 cells. Type of experiment: functional.
Experiment [3] has as its system PANC-1. Briefly: Cytotoxicity against human PANC1 cells after 24 hrs by WST-8 assay in presence of DMEM. It is filed as functional, cell-based. The method in brief: as §1
For experiment [4], the system named is PANC-1. Briefly: Induction of apoptosis in human PANC1 cells in nutrient-deprived medium assessed as cell swelling at 1 uM after 24 hrs by phase contrast microscopy relative to control. Type of experiment: functional, cell-based. The method in brief:
(§2)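 Cells were seeded at 1 × 10^6 per 60 mm dish and allowed to attach for 24 h. They were washed twice and treated with 1 µM in DMEM or NDM for 24 h. EB/AO dye mixture (100 µg/ml each, in PBS) was added, and cells were imaged in fluorescent and phase-contrast modes at 40× objective. AO marks viable cells green; EB marks late apoptotic/necrotic cells red.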

Experiment [5] is filed under the species Homo sapiens. Briefly: Inhibition of AKT (unknown origin) phosphorylation at T308 at 1 to 100 uM after 4 hrs by Western blotting analysis in presence of nutrient-deprived medium. The method in brief: (§3)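 Proteins were separated by SDS-PAGE (0.1% SDS) and transferred to PVDF. Membranes were blocked, washed in PBS with 0.1% polysorbate 20, and incubated overnight at room temperature with primary antibodies. HRP-conjugated secondary antibody was applied for 45 min at room temperature, and bands were detected by enhanced chemiluminescence.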
For orientation: Immunoblotting shows a protein as a band on a membrane.

Experiment [6] is filed under the species Homo sapiens. In words: Inhibition of AKT (unknown origin) phosphorylation at T308 at 100 uM after 4 hrs by Western blotting analysis in presence of DMEM. The method in brief:
as §3

Experiment [7] concerns the target T1, Caspase-3 (Homo sapiens) (UniProt P42574).
T1 sequence (whole entry): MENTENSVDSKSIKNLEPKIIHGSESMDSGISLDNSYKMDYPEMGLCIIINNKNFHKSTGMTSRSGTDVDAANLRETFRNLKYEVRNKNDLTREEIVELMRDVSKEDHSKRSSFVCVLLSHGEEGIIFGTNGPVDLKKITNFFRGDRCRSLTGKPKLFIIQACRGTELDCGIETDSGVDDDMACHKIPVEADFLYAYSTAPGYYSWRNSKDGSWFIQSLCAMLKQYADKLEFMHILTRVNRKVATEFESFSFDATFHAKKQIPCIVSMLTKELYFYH
In words: Induction of caspase3 (unknown origin) cleavage after 4 hrs by Western blotting analysis in presence of DMEM. The method in brief: as §3

The subject of experiment [8] is PANC-1. Briefly: Induction of apoptosis in human PANC1 cells in nutrient-deprived medium assessed as translocation of phosphatidylserine to external surface at 1 uM after 12 hrs by Annexin V-FITC/propidium iodide staining-based fluorescence microscopy. Type of experiment: functional, cell-based.
The subject of experiment [9] is PANC-1. Briefly: Induction of apoptosis in human PANC1 cells in nutrient-deprived medium assessed as disruption of cell organelles at 1 uM after 24 hrs by phase contrast microscopy relative to control. It is filed as functional, cell-based. The method in brief: as §2
The subject of experiment [10] is PANC-1. Briefly: Induction of apoptosis in human PANC1 cells in nutrient-deprived medium assessed as rupture of cell membrane at 1 uM after 24 hrs by phase contrast microscopy relative to control. Type of experiment: functional, cell-based. The method in brief: as §2
Experiment [11] is filed under the species Homo sapiens. Briefly: Inhibition of AKT (unknown origin) phosphorylation at S437 at 100 uM after 4 hrs by Western blotting analysis in presence of DMEM. The method in brief: as §3
Experiment [12] is filed under the species Homo sapiens. In words: Inhibition of AKT (unknown origin) phosphorylation at S437 at 1 to 100 uM after 4 hrs by Western blotting analysis in presence of nutrient-deprived medium. The method in brief: as §3
In experiment [13] the test system is PANC-1. In words: Induction of apoptosis in human PANC1 cells in nutrient-deprived medium assessed as late apoptotic and necrotic cells at 1 uM after 24 hrs by ethidium bromide/acridine orange staining-based fluorescence microscopy relative to control. Type of experiment: functional, cell-based. The method in brief: as §2
For experiment [14], the target named is T1, Caspase-3 (Homo sapiens). Briefly: Induction of caspase3 (unknown origin) cleavage after 4 hrs by Western blotting analysis in presence of nutrient-deprived medium. The method in brief: as §3

On to `N/C(=N\NC(=S)N1CCSCC1)c1ccccn1`, for which the PC50 in experiment [1] came to 1.9 µM. Same read-out and setting: for `N/C(=N\NC(=S)N1CCCCCC1)c1ccccn1` the value was 1.4 µM; for `N/C(=N\NC(=S)N1CCOCC1)c1ccccn1`, 1.6 µM; for `N/C(=N\NC(=S)N1CCCCC1)c1ccccn1`, 1.6 µM.

`Cc1ccnc(/C(N)=N/NC(=S)N2CCN(c3ccccn3)CC2)c1` yielded a PC50 in [1] of 0.68 µM. Same read-out and setting: for `COc1cc(C[C@H]2C(=O)OC[C@@H]2Cc2ccc(OC)c(OC)c2)ccc1O` [ARCTIGENIN] the value was 0.85 µM. In turn, `Cc1ccnc(/C(N)=N/NC(=S)N2CCCC2)c1` yielded a PC50 in [1] of 0.37 µM. In the experiment with PANC-1 [2], the Ratio came out at 2.

In experiment [1], `N/C(=N\NC(=S)N1CCCC1)c1ccccn1` yielded a PC50 of 0.78 µM. `CC(=O)O[C@H]1C(=O)[C@@]2(C)[C@H]([C@H](OC(=O)c3ccccc3)[C@]3(O)C[C@H](OC(=O)[C@H](O)[C@@H](NC(=O)c4ccccc4)c4ccccc4)C(C)=C1C3(C)C)[C@]1(OC(C)=O)CO[C@@H]1C[C@@H]2O` [PACLITAXEL] showed a PC50 in experiment [1] above 200 µM. In experiment [1], `Cc1ccnc(/C(N)=N/NC(=S)N2CCCCCC2)c1` had a PC50 of 1.7 µM. For `Nc1ccn([C@@H]2O[C@H](CO)[C@@H](O)C2(F)F)c(=O)n1` [GEMCITABINE], the result with PANC-1 [3] was inactive. For the same molecule, the PC50 in experiment [1] was above 200 µM.

`Cc1ccnc(/C(N)=N/NC(=S)N2CCSCC2)c1`: the PC50 in experiment [1] amounted to 1.9 µM. `Cc1ccnc(/C(N)=N/NC(=S)N2CCOCC2)c1`: the PC50 in [1] turned out to be 1.8 µM.

In turn, `Cc1ccnc(/C(N)=N/NC(=S)N2CCCCC2)c1` registered a PC50 in experiment [1] of 1.8 µM.

In the case of `N/C(=N\NC(=S)N1CCN(c2ccccn2)CC1)c1ccccn1`, the result in the experiment on PANC-1 [4], in the experiment on PANC-1 [8], with PANC-1 [9], in the experiment with PANC-1 [10] and in the experiment on PANC-1 [13] was Active. Besides, the inhibition result in the experiment listed under Homo sapiens [5], in the experiment listed under Homo sapiens [6], in the experiment listed under Homo sapiens [11] and in the experiment filed under Homo sapiens [12] was “inactive” throughout. Besides, the Activity entry at Caspase-3 (Homo sapiens) [7] and at Caspase-3 (Homo sapiens) [14] was “Dose-dependent effect” each time. In addition, the PC50 in experiment [1] was found to be 0.78 µM.
